The target in data set [1] is T1, Peroxisome proliferator-activated receptor alpha (Homo sapiens) (UniProt Q07869).
T1 sequence (whole entry): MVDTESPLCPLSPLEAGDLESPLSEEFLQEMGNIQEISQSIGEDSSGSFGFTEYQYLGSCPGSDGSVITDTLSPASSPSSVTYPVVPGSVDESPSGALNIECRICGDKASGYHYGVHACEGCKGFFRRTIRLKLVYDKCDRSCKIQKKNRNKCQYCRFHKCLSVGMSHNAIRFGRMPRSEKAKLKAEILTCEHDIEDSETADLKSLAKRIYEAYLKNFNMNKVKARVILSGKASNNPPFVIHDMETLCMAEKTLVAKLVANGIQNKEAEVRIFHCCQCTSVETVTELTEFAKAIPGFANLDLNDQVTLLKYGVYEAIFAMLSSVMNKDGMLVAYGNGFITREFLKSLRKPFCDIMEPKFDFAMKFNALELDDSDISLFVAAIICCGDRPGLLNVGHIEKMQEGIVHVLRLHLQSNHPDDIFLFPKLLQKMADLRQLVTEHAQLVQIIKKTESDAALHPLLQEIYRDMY
As to the kind of experiment: Transactivation of human GAL4-fused PPARalpha LBD expressed in human HepG2 cells at 1 uM after 24 hrs by dual renilla-luciferase reporter gene assay relative to fenofibrate. Type of data set: cell-based. In a few lines:
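HepG2 cells cotransfected with 4xUAS-tk-luc and pBIND-hPPARα. Cells treated 24 h with compound at 1 μM final; fenofibrate 10 μM served as reference and 0.1% DMSO as vehicle. Read-out by reporter gene luciferase assay.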

The target in data set [2] is T2, Peroxisome proliferator-activated receptor alpha (Homo sapiens, UniProt Q07869).
T2 sequence (Q07869 whole entry): T1 sequence (whole entry)
As to the kind of experiment: Transactivation of human GAL4-fused PPARalpha LBD expressed in human HepG2 cells after 24 hrs by renilla luciferase reporter gene assay. Type of data set: cell-based. On the technique in general: Reporter assays use an easily measured gene product as a stand-in for the process of interest.

Data set [3] in a line: Protein binding in rat plasma at 20 uM after 5 hrs by LC/MS/MS analysis. Type of data set: ADME, cell-free. The settings on record: 5 h, 20 µM. Put shortly: (§1)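 Compound at 20 μM incubated with plasma at 37°C for 5 h; percent bound to protein determined. Final DMSO 0.2%.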
Data set [4] in a line: Metabolic stability in rat liver microsomes assessed as parent compound remaining at 0.5 uM after 60 mins in presence of NADPH by LC/MS/MS analysis. It counts as ADME, Microsome. The settings on record: microsomes, 1 h, 0.5 µM. Put shortly:
(§2)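 Compound at 0.5 μM incubated with liver microsomes at 37°C for 1 h; result given as percent remaining. Final DMSO 0.2%.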
In general terms: Liver microsomes are vesicles of endoplasmic reticulum, rich in cytochrome P450 enzymes.

Data set [5] is described as follows: Protein binding in human plasma at 20 uM after 5 hrs by LC/MS/MS analysis. It counts as ADME, cell-free. The following applies: 5 h, 20 µM. Put shortly:
as §1

The nature of data set [6]: Metabolic stability in human liver microsomes assessed as parent compound remaining at 0.5 uM after 60 mins in presence of NADPH by LC/MS/MS analysis. The following applies: microsomes, 1 h, 0.5 µM. Type of data set: ADME, Microsome. In a few lines: as §2
Data set [7] in a line: Solubility of the compound in pH 7.4 PBS at 100 uM incubated for 10 mins under shaking condition by HPLC analysis. Type of data set: physicochemical. Put shortly:
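Aqueous solubility determined in PBS, pH 7.4; reported in μM.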

Data set [8] can be described thus: Apparent permeability from apical to basolateral side in human Caco2 cells at 25 uM measured up to 2 hrs by LC/MS/MS analysis. It counts as ADME, cell-based. The settings on record: Caco-2. In a few lines:
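Caco-2 monolayers; permeability measured apical-to-basolateral (A–B) at 25 μM compound, reported as ×10⁻⁶ cm/s.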

Data set [9] addresses Peroxisome proliferator-activated receptor alpha (Homo sapiens) (UniProt Q07869). Briefly: Displacement of fluormone pan-PPAR green from GST-tagged human PPARalpha ligand binding domain after 3 hrs by TR-FRET assay. On the technique in general: TR-FRET usually uses a lanthanide donor and a delayed reading to cut background.
The target of data set [10] is T1, Peroxisome proliferator-activated receptor alpha (Homo sapiens). Briefly: Transactivation of human […] PPARalpha LBD expressed in human HepG2 cells at 1 uM by renilla luciferase reporter gene assay relative to control. Type of data set: cell-based.

pEC50: −log10 of the molar value. Calls of active or inactive are those of the source. The rule behind the calls is not given here. A value given as a limit tells only on which side of the number the result lay.

Take `CCC(Cc1cc(C)nc2c1c(C(C)C)nn2-c1ccc(F)cc1)C(=O)O` (stereo not drawn): the activation relative to fenofibrate in [1] amounted to 1.53. Still for that read-out and setting: under `CC(C)(Sc1ccc(CCN(CCCCC2CCCCC2)C(=O)NC2CCCCC2)cc1)C(=O)O` stands 200. In turn, `CCC(CC)c1nn(-c2ccc(Cl)cc2)c2nc(C)cc(C(=O)O)c12` had a pEC50 in data set [2] of under 5.45. The same compound had an activation relative to fenofibrate in data set [1] of 183.

In data set [2], `Cc1cc(C(=O)O)c2c(C(C)C)nn(-c3ccc(F)cc3)c2n1` had a negative-log EC50 (pEC50) of 5.69. Also, the activation relative to fenofibrate in data set [1] was found to be 79.2. The like results for `CCc1cc(C(=O)O)c2c(C(CC)CC)nn(-c3ccc(Cl)cc3)c2n1` were, in that order, 5.91 and 213. As for `Cc1cc(C(=O)O)c2c(C)nn(-c3ccccc3)c2n1`, the activation relative to fenofibrate in [1] is 13.6. As for `CCc1cc(C(=O)O)c2c(C(C)C)nn(-c3ccc(Cl)cc3)c2n1`, the negative logarithm of the EC50 (pEC50) in data set [2] was 5.86. The same compound showed an activation relative to fenofibrate in data set [1] of 196. The like results for `CCc1cc(C(=O)O)c2c(C(C)C)nn(-c3cccc(Cl)c3)c2n1` were, in that order, under 5.64 and 192. With `O=C(O)c1cc(C2CC2)nc2c1c(C1CCCC1)nn2-c1ccc(Cl)cc1`, the activation relative to fenofibrate in [1] was determined as 76.8. Consider `Cc1cc(C(=O)[O-])c2c(C(C)C)nn(-c3ccc(Cl)cc3)c2n1.[Na+]`, for which the PPB in [3] was found to be 98.9%; in data set [5] it was 99.7%. Further, the results for the Stability in [4] and in data set [6] were 92% and 91%, respectively. For the same compound, the solubility at 10 min, 100 µM in [7] was over 95 µM. Moreover, the Papp A→B at 2 h, 25 µM in data set [8] turned out to be 22.5 ×10⁻⁶ cm/s. As to `O=C(O)c1cc(C2CC2)nc2c1c(C1CCC1)nn2-c1ccc(Cl)cc1`, in [1], the activation relative to fenofibrate stood at 88.3. The same measure, in the same setting: the value for `Cc1cc(C(=O)O)c2c(C(C)C)nn(-c3cccc(Cl)c3)c2n1` was 96.7. In [2], `CCC(C)c1nn(-c2ccc(Cl)cc2)c2nc(C)cc(C(=O)O)c12` (stereo not drawn) gave a pEC50 of 6.17. The activation relative to fenofibrate in data set [1] was 176. In [1], `Cc1cc(C(=O)O)c2c(C3CC3)nn(-c3ccc(Cl)cc3)c2n1` came in with an activation relative to fenofibrate of 24.6. Turning to `Cc1cc(C(=O)O)c2c(C(C)(C)C)nn(-c3ccc(Cl)cc3)c2n1`, the inhibition entry in data set [9] was “inactive”. In data set [1], this compound came in with an activation relative to fenofibrate of 2.26.

As to `CCc1cc(C(=O)O)c2c(C(CC)CC)nn(-c3ccc(F)cc3)c2n1`, the pEC50 in [2] was 5.82. In [1], this compound showed an activation relative to fenofibrate of 250.

With `CC(C)c1nn(-c2ccc(Cl)cc2)c2nc(C3CC3)cc(C(=O)O)c12`, the pEC50 in data set [2] was under 5.56. For the same compound, the activation relative to fenofibrate in data set [1] was determined as 114. With `CC(C)c1nn(-c2ccc(F)cc2)c2ncc(C(=O)O)c(Cl)c12`, in [1], the activation relative to fenofibrate amounted to 6.21. Still for that read-out and setting: the value for `Cc1cc(C(=O)O)c2c(C3CCCC3)nn(-c3ccc(Cl)cc3)c2n1` was 64.8. The compound `CCC(CC)c1nn(-c2ccc(F)cc2)c2nc(C)cc(C(=O)O)c12` had a negative-log EC50 (pEC50) in data set [2] of 5.84. In [1], this compound gave an activation relative to fenofibrate of 205.

Turning to `CCc1cc(C(=O)O)c2c(C(C)C)nn(-c3ccc(I)cc3)c2n1`, the negative logarithm of the EC50 (pEC50) in data set [2] was 5.75. In data set [1], this compound registered an activation relative to fenofibrate of 111.

In data set [1], `Cc1cc(C(=O)O)c2c(C(C)(C)C)nn(-c3cccc(Cl)c3)c2n1` gave an activation relative to fenofibrate of 5.75. On to `CCC(C)c1nn(-c2ccc(Cl)cc2)c2nc(C3CC3)cc(C(=O)O)c12` (stereo not drawn), for which the negative logarithm of the EC50 (pEC50) in [2] was 6.34. Also, the activation relative to fenofibrate in data set [1] was 224. The like results for `CC(C)c1nn(-c2cccc(Cl)c2)c2nc(C3CC3)cc(C(=O)O)c12` were, in that order, under 5.87 and 163. The like results for `Cc1cc(C(=O)O)c2c(C(C)C)nn(-c3ccc(I)cc3)c2n1` were, in that order, 5.62 and 111. For `CCc1cc(C(=O)O)c2c(C(C)C)nn(-c3ccc(Br)cc3)c2n1`, in that order: 5.91 and 251. As to `CCc1cc(C(=O)O)c2c(C(C)C)nn(-c3ccc(Cl)cn3)c2n1`, in [1], the activation relative to fenofibrate was 16.2. Same read-out and setting: the value for `CCc1cc(C(=O)O)c2c(C3CCCC3)nn(-c3ccc(Cl)cc3)c2n1` was 78.2. As for `CC(C)c1nn(-c2ccc(Cl)cc2)c2nc(-c3ccccc3)cc(C(=O)O)c12`, in [2], the pEC50 is 5.74. In [1], the activation relative to fenofibrate worked out at 243. In data set [2], `Cc1cc(C(=O)O)c2c(C(C)C)nn(-c3ccc(Br)cc3)c2n1` gave a negative-log EC50 (pEC50) of under 5.40. This compound yielded an activation relative to fenofibrate in [1] of 85.2. Turning to `Cc1cc(C(=O)O)c2c(C(C)C)nn(-c3cccc(OCc4ccccc4)c3)c2n1`, the activation relative to fenofibrate in data set [1] is 47.4.

`CC(C)c1nn(-c2ccc(F)cc2)c2nc(C3CC3)cc(C(=O)O)c12` gave a fold change (FC) in [10] of 151.

In the case of `Cc1cc(C(=O)O)c2c(C(C)C)nn(-c3ccc(C(F)(F)F)cc3)c2n1`, the activation relative to fenofibrate in [1] was determined as 26.

`Cc1cc(C(=O)O)c2c(C(C)C)nn(-c3ccc(Cl)c(Cl)c3)c2n1`: the activation relative to fenofibrate in data set [1] stood at 51. `CC(C)c1nn(-c2ccc(Br)cc2)c2nc(C3CC3)cc(C(=O)O)c12` showed a negative logarithm of the EC50 (pEC50) in [2] of 5.70. In data set [1], this compound registered an activation relative to fenofibrate of 199.

In general, pEC50 refers to the EC50 on a negative log10 scale, so that one unit is a factor of ten. A high value points to a small EC50. As usually defined, the solubility is how much of the substance goes into solution per volume. Read a high solubility as a readily soluble substance. For orientation: Papp A→B means the apparent permeability from the apical to the basolateral side of a cell layer.

For the origin of these results see ChEMBL document CHEMBL4385646, “Structural development of 1H-pyrazolo-[3,4-b]pyridine-4-carboxylic acid derivatives as human peroxisome proliferator-activated receptor alpha (PPARα)-selective agonists” (Bioorg Med Chem Lett, 2019).
